Screening data (PubChem BioAssay)
Hits are enriched below; roughly 0.66% of the tested compounds scored in any of these assays.
AP ELISA ortho – orthogonal test for alternative complement pathway inhibitors. Human serum alternative complement pathway, LPS-coated ELISA, C3 deposition; tested in compound mixtures. actives 0.08% (n = 62,000). inhibition, % at 5 µM;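 active = inhibition above 30% in each of the two pooled mixtures holding the compound, so the lower value exceeds 30%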;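 note: 0% = serum in Mg-EGTA without compound and 100% = EDTA serum blank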
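Test system: human serum complement alternative pathway, C3 deposition onto LPS / Medium: Mg2+-EGTA GVB++ buffer containing human serum at 1:15 dilution / Probe or stimulus: Plate-bound LPS / Times: 1 h at 37 °C / Signal: ELISA with HRP anti-human C3 antibody, TMB substrate, absorbance 450 nm / Measure: percent inhibition / Repeats: two pool placements per compound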
BAP1 inh – blocks human BAP1 ubiquitin-AMC hydrolysis; Q92560; recombinant BAP1, Ub-AMC hydrolysis fluorescence kinetic; hits give low values; calls only at 20 µM; actives 0.48% (n = 72,000); AID 436;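 active = activity remaining at or below 50% of control, provided the compound also passes the data quality filters; inactive = the rest, including low values that fail the filters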;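 note: 100% = DMSO wells rate and 0% = substrate alone blank rate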
Target sequence (Q92560 whole entry, looked up): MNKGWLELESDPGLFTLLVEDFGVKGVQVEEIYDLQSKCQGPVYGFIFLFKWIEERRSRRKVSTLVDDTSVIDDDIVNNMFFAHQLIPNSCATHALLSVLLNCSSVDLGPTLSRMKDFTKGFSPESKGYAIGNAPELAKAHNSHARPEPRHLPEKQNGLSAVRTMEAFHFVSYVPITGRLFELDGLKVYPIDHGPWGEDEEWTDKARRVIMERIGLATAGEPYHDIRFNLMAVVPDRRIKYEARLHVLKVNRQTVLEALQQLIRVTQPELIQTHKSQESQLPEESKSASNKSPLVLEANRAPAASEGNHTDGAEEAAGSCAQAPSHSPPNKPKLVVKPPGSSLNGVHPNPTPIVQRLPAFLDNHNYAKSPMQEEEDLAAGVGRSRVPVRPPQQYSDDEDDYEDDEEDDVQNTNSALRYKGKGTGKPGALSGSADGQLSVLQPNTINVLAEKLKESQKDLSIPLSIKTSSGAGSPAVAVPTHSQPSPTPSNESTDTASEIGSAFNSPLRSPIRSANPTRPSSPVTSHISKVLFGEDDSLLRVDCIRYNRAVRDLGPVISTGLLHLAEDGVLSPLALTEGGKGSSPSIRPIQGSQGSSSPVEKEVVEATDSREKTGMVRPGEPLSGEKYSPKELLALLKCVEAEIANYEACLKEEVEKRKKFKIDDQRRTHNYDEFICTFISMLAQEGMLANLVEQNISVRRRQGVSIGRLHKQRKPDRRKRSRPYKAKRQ
E coli RNAP – Escherichia coli RNA polymerase inhibition; P0A8V2; actives 0.2% (n = 62,000); inhibition, %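 (tested at 10 µM)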; E. coli RNA polymerase, fluorescence transcription assay; in the data active = inhibition above about 20%;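 note: 0% = enzyme without compound and 100% = no enzyme blank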
BAP1 inh conf – BAP1 (human) enzyme inhibition, confirmed; purified BAP1, Ub-ethyl ester hydrolysis, HPLC; hits give low values; shares compounds with BAP1 inh; actives 8% (n = 310); % of control activity, % at 20 µM; AID 753;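 active = percent of control activity at or below 60%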
Numbers without * were called inactive; i = inactive; · = no result shown; + = active, no number.

SMILES	AP ELISA ortho	BAP1 inh	E coli RNAP	BAP1 inh conf
CCOC(=O)c1ccc(N2C(=O)CC(SCC(=O)Nc3ccc4ccccc4c3)C2=O)cc1 (stereo not given)	·	i	·	·
COc1ccc(NC(=O)Cn2nnc(-c3ccccc3NC(=O)C3CC3)n2)cc1	6	i	11	·
COc1cc(/C=C/C(=O)CC(=O)/C=C/c2ccc(O)c(OC)c2)ccc1O	13	i	8	·
Cc1ccc(C(=O)Nc2ccc(NC(=O)c3ccc(C(C)(C)C)cc3)cc2)cc1[N+](=O)[O-]	·	i	·	·
COc1ccc2oc(=Nc3cccc(F)c3)c(-c3nc4ccccc4[nH]3)cc2c1	·	i	·	·
COc1ccc(CCNC(=O)CSc2nnc(CNc3ccc(Cl)cc3)o2)cc1OC	3	i	6	·
N#Cc1c(N=Cc2cc(Br)ccc2O)sc2c1CCCC2	·	i	·	·
O=C(Cn1cnc2sc(-c3ccccc3)cc2c1=O)NCc1ccco1	4	+	10	126
Cn1c(=O)[nH]c(=O)c2c1nc(Br)n2CCOc1ccccc1	4	i	7	·
CCCn1c2c(c(O)c(C(=O)Nc3ccccc3)c1=O)CCCC2	19	+	4	81
COc1ccc(-c2csc(NC(=O)c3cc(Cl)ccc3[N+](=O)[O-])n2)cc1	·	i	·	·
COc1ccc2c(c1)-c1ccccc1S(=O)(=O)N2C(C)=O	-5	i	29*	·
CC(C)(C)n1ncc2c(=O)n(CC(=O)Nc3ccc4c(c3)OCO4)cnc21	-5	i	8	·
CCn1c(=NC(=O)c2ccc(N3C(=O)CCC3=O)cc2)sc2c(OC)ccc(OC)c21	14	+	9	117
O=C(COC(=O)c1ccccc1I)c1ccc(NC(=O)c2ccccc2)cc1	·	i	·	·
O=C(Nc1cccc(C(F)(F)F)c1)c1cc([N+](=O)[O-])ccc1Cl	·	i	·	·
CCOC(=O)C1=C(C)NC(=O)NC1c1ccccc1OC(C)C (stereo not given)	·	i	·	·
COc1ccc(-c2nnc(SCC(=O)Nc3cccc(Cl)c3)o2)cc1	-1	+	8	109
COc1ccc(-c2nc3cc(NC(=O)c4cccnc4)ccc3o2)cc1	·	i	·	·
O=C(NCC1CCCO1)c1cccc(N2C(=O)C3CC=CCC3C2=O)c1 (stereo not given)	·	i	·	·
COc1ccc(CCNC(=O)c2sc3ccccc3c2Cl)cc1	·	i	·	·
CSc1ccc(C2C(C#N)=C(N)Oc3c2ccc(=O)c2c(C)oc(C)c32)cc1 (stereo not given)	4	+	4	118
Cc1ccccc1N1CCN(Cc2c(C#N)c3ccccc3n2C)CC1	12	+	·	74
O=C(O)CCc1ccc(-c2ccccc2)n1-c1cccc(O)c1	·	+	·	143
COc1cc(S(=O)(=O)N2CCOCC2)ccc1NC(=O)c1cc2c(s1)CCC2	17	·	-1	·
SMILES	AP ELISA ortho	BAP1 inh	E coli RNAP	BAP1 inh conf
COc1ccc(C)cc1NC(=O)CN1CCN(S(=O)(=O)c2ccc(Cl)cc2)CC1	8	i	3	·
C=CCOC(=O)C(C#N)c1nc2ccccc2nc1N1CCN(Cc2ccc3c(c2)OCO3)CC1 (stereo not given)	14	+	-3	76
CC(=O)N1CCc2cc(NCc3ccc([N+](=O)[O-])cc3)ccc21	·	i	·	·
Cc1ccc2c(c1)c(-c1ccccc1)c(-c1ccccc1)n2CC(O)CN1CCOCC1 (stereo not given)	·	i	·	·
CC1CN(C2CCN(S(=O)(=O)c3ccccc3)CC2)CC(C)O1 (stereo not given)	·	i	22*	·
Cc1csc(NC(=O)c2cc3c(s2)-c2ccccc2OC3)n1	7	+	1	91
Cc1ccc(-n2nnnc2SCC(=O)Nc2ccc3c(c2)COC3=O)cc1C	-5	+	5	77
CC(C)OC(=O)c1cccnc1SCc1cc(=O)n2ccccc2n1	2	+	-5	90
CCCCOc1ccc(NC2=NC3(CCCC3)N=C(N)N2)cc1	1	+	8	98
Cn1nc(-c2ccc(Cl)cc2)c2cc(C(=O)NC3CC3)sc21	13	+	5	155
Cc1ccc(N2C(=O)C(Cl)=C(N3CCCCC3)C2=O)c(C)c1	·	i	·	·
CCOCCCNC(=O)NC12CC3CC(CC(C3)C1)C2	3	i	3	·
O=c1[nH]c(SCc2ccc(F)cc2)nc2c1cnn2-c1ccc(F)cc1	-12	+	3	57*
Cc1cc(NC(=O)c2ccc(COc3ccc(Cl)c(C)c3)o2)no1	8	+	0	163
CCOC(=O)c1nnn(-c2nonc2N)c1CSc1ccc(C)cc1	-8	i	6	·
COc1ccc2oc(=O)c(-c3csc(Nc4ccccc4F)n3)cc2c1	·	i	·	·
Cc1nnc(NC(=O)c2ccc(C(C)(C)C)cc2)s1	·	i	·	·
Cc1nn(-c2ccccc2)c(C)c1NC(=O)c1cccs1	-11	i	-8	·
Cc1ccccc1-c1coc2cc(O)ccc2c1=O	1	·	1	·
CCOc1cc2[nH]c(=S)n(CCCCC(=O)NCc3ccco3)c(=O)c2cc1OCC	11	+	15	90
Cc1oc(-c2ccccc2F)nc1CS(=O)CC(=O)NCc1ccc2c(c1)OCO2 (stereo not given)	-3	i	10	·
CCOC(=O)c1c(NC(=O)c2cccs2)sc(C)c1CC	22	+	4	59*
CC1(C)Cc2c(sc3c2C2=NCCN2C=N3)CS1	-8	i	5	·
Cc1ccc2cc3c(NC(=O)CC(C)C)nn(C)c3nc2c1	-12	i	1	·
Cc1sc(N=Cc2c(O)ccc3ccccc23)c(C#N)c1C	·	i	·	·
SMILES	AP ELISA ortho	BAP1 inh	E coli RNAP	BAP1 inh conf
Cc1cccc2cc(CN(Cc3ccc(F)cc3)Cc3nnnn3C3CCCC3)c(=O)[nH]c12	18	i	-4	·
CCOc1ccc2cc(C3CC(c4ccc(OC)cc4)=NN3)c(Cl)nc2c1 (stereo not given)	·	i	·	·
C=CCn1cc(C(=O)NCc2ccco2)c(=O)c2cc(S(=O)(=O)N3CCCCCC3)ccc21	4	+	6	97
O=C(Cn1c(CN2CCCCC2)nc2ccccc2c1=O)NC1CCCCC1	7	·	-1	·
CCOC(=O)c1[nH]c(CSc2nnnn2-c2ccccc2C)c(C(=O)OCC)c1C	8	+	7	93
Cc1cc(OCCN2CCCCC2)nc2ccccc12	-2	i	9	·
O=C1c2ccccc2C(=O)c2c(Sc3ccccc3)cccc21	·	i	·	·
Cc1ccc(C(=O)n2cnnc2N)cc1C	-4	i	·	·
CC(=O)C1=C(C)NC(SCC(=O)c2ccc(Cl)c(Cl)c2)=C(C#N)C1c1ccco1 (stereo not given)	12	+	9	42*
Cc1ccc(-c2nnn(CC(=O)Nc3ccc(S(=O)(=O)N4CCC(C)CC4)cc3)n2)cc1	-12	+	4	73
CC(=O)N1CCN(c2ccc([N+](=O)[O-])cc2Cl)CC1	·	i	·	·
CSCCC(/C(O)=C(\C#N)c1nc2ccccc2[nH]1)N1C(=O)c2ccccc2C1=O (stereo not given)	-8	+	5	114
CCCc1cc(C(=O)NC2CCCCC2)no1	-7	i	7	·
O=C(c1ccc(Br)cc1)c1coc2ccccc2c1=O	·	i	·	·
O=C(Nc1cccc(-c2nc3ccccc3[nH]2)c1)c1cccc(NC(=O)c2ccco2)c1	-5	+	9	135
Cc1cccc2cc(C(c3nnnn3C(C)(C)C)N3CCN(C(=O)c4ccco4)CC3)c(=O)[nH]c12 (stereo not given)	3	+	15	42*
CC(=O)C1=C(C)NC(SCC(=O)c2cc(Cl)ccc2Cl)=C(C#N)C1c1ccco1 (stereo not given)	21	+	5	96
Cc1cc(C(=O)Nc2cc(C)n(Cc3ccc(Cl)cc3)n2)no1	-12	i	2	·
CC1(C)Cc2[nH]ccc2C(C)(C)N1	·	i	·	·
Cc1ccccc1CC1SC(=Nc2ccc(Br)cc2)NC1=O (stereo not given)	·	i	·	·
